Here are results for 13 molecules from ChEMBL document CHEMBL1155198, “Non-nucleoside inhibitors of HCV polymerase NS5B. Part 4: structure-based design, synthesis, and biological evaluation of benzo[d]isothiazole-1,1-dioxides” (Bioorg Med Chem Lett, 2009).

The target of one series is Genome polyprotein (Hepatitis C virus genotype 1b (isolate Con1) (HCV), UniProt Q9WMX2). As to the kind of experiment: Inhibition of […] con1 NS5B polymerase assessed as [3H]UTP incorporation into acid insoluble RNA product.
For series [1], the system named is Hepatitis C virus. Nature of the series: Antiviral activity against HCV1b infected in human 2209-23 cells assessed as inhibition of virus RNA replication by Renilla luciferase reporter gene assay in presence of 5% fetal bovine serum. It counts as functional, organism-based, Hepacivirus hominis. The following applies: genotype 1b. An outline of the steps:
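Cell-based HCV subgenomic replicon (genotype 1b) assay run in medium containing 5% fetal bovine serum.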
In general terms: Reporter assays use an easily measured gene product as a stand-in for the process of interest.

For series [2], the system named is Hepatitis C virus. As to the kind of experiment: Antiviral activity against HCV1b infected in human 2209-23 cells assessed as inhibition of virus RNA replication by Renilla luciferase reporter gene assay in presence of 40% human serum. It counts as functional, organism-based, Hepacivirus hominis. The settings on record: genotype 1b. Summed up:
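Serum-shift version of the HCV subgenomic replicon (GT-1b) cell assay, with 40% human serum added to assess the effect of protein binding.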

The test system of series [3] is Hepatitis C virus. As to the kind of experiment: Selectivity ratio, EC50 for HCV1b in presence of 40% human serum to EC50 for HCV1b in presence of 5% fetal bovine serum. It counts as functional, Hepacivirus hominis, genotype 1b.
The nature of series [4]: Metabolic stability in rat liver microsomes. The settings on record: read-out: Stability. It counts as ADME, Microsome. On the technique in general: Liver microsomes are vesicles of endoplasmic reticulum, rich in cytochrome P450 enzymes.
A short description of series [5]: AUC in rat at 2 mg/kg, iv and 5 mg/kg, po. It counts as ADME, organism-based. The following applies: plasma. Summed up: (§1)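 Single-dose PK in rats or cynomolgus monkeys; intravenous dose 2 mg/Kg, oral dose 5 mg/Kg; parameters reported as means.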
A short description of series [6]: Half life in rat at 2 mg/kg, iv and 5 mg/kg, po. It counts as ADME, organism-based. The following applies: in vivo. An outline of the steps:
as §1

A short description of series [7]: Clearance in rat at 2 mg/kg, iv and 5 mg/kg, po. It counts as ADME, organism-based. The following applies: in vivo. Summed up:
as §1

Series [8] is described as follows: Oral bioavailability in rat at 5 mg/kg. The following applies: in vivo. It counts as ADME, organism-based. An outline of the steps: as §1
Series [9] deals with Hepatitis C virus. Nature of the series: Ratio of EC50 for HCV GT-1a replicon over EC50 for HCV GT-1b replicon. For orientation: In antiviral work, replicon cells carry a viral genome segment that copies itself.
For another series, the system named is Caco-2. Nature of the series: Efflux ratio of permeability from basolateral to apical over apical to basolateral side in human Caco-2 cells after 21 days. The settings on record: caco-2, 504 h.
Series [10] relates to Hepatitis C virus. As to the kind of experiment: Antiviral activity against HCV1b infected in human 2209-23 cells assessed as inhibition of virus RNA replication by Renilla luciferase reporter gene assay. The settings on record: genotype 1b. It counts as functional, organism-based, Hepacivirus hominis.
Series [11] in a line: Metabolic stability in cynomolgus monkey liver microsomes. It counts as ADME, Macaca fascicularis, Microsome. The settings on record: read-out: Stability.
A short description of series [12]: AUC in cynomolgus monkey at 2 mg/kg, iv and 5 mg/kg, po. It counts as ADME, organism-based, Macaca fascicularis. The following applies: plasma. An outline of the steps:
as §1

Series [13] can be described thus: Half life in cynomolgus monkey at 2 mg/kg, iv and 5 mg/kg, po. The following applies: in vivo. It counts as ADME, organism-based, Macaca fascicularis. Summed up: as §1
A short description of series [14]: Clearance in cynomolgus monkey at 2 mg/kg, iv and 5 mg/kg, po. It counts as ADME, organism-based, Macaca fascicularis. The settings on record: in vivo. Summed up:
as §1

The nature of series [15]: Oral bioavailability in cynomolgus monkey at 5 mg/kg. It counts as ADME, organism-based, Macaca fascicularis. The following applies: in vivo. An outline of the steps: as §1

One may read the IC50 as the point on the concentration scale where inhibition reaches its midpoint. By EC50 is commonly meant the concentration giving half of the maximal effect. As a reminder, the AUC is concentration integrated over time. The term half-life denotes how long it takes for the measured level to halve. The term bioavailability denotes the share of a dose that reaches the circulation, judged against a reference dose that is usually intravenous.

Chain of Genome polyprotein (Q9WMX2 2420-3010 limits assumed): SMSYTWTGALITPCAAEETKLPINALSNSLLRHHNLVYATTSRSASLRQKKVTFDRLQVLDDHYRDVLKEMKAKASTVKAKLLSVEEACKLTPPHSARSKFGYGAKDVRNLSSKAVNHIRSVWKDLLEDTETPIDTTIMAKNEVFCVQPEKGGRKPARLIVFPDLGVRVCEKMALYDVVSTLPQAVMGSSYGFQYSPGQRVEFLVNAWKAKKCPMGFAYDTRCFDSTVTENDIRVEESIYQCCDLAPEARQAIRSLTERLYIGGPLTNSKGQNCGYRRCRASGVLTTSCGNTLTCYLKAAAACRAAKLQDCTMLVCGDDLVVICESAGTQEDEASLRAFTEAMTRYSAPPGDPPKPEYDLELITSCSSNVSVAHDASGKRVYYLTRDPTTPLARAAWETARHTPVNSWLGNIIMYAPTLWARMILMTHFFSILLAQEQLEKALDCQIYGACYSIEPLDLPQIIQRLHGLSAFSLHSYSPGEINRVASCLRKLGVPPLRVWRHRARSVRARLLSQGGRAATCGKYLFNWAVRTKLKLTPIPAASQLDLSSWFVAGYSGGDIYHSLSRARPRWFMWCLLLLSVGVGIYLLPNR

Consider `Cc1cc(CN2C(=O)C(C3=NS(=O)(=O)c4c(CN(C)S(C)(=O)=O)cccc43)=C(O)[C@@H]2C(C)(C)C)ccc1F`, for which the IC50 at Genome polyprotein worked out at 5 nM. Besides, the EC50 with Hepatitis C virus [1] was found to be 129 nM; in the series on Hepatitis C virus [2], 1070 nM. In addition, the “Ratio IC50” value in the series on Hepatitis C virus [3] is recorded as 8.27. In addition, the microsomal CLint in series [4] is 939 µL/min/mg. In addition, in series [5], the AUC was found to be 582 ng·h/mL. In series [6], the half-life was 3.37 h. Also, the clearance in series [7] is 34.4 mL/min/kg. Besides, the bioavailability in [8] turned out to be 24%. Moreover, the Ratio EC50 in the series with Hepatitis C virus [9] was found to be 2. For the same molecule, in the series with Caco-2, the Ratio is given as 4.3.

As to `CC(C)(C)[C@H]1C(O)=C(C2=NS(=O)(=O)c3c(CN4CCCCS4(=O)=O)cccc32)C(=O)N1Cc1ccc(F)cc1`, the IC50 at Genome polyprotein came out at 12 nM. Besides, the EC50 stood at 202 nM with Hepatitis C virus [1] and 4660 nM in the series with Hepatitis C virus [2]. In addition, the “Ratio IC50” value with Hepatitis C virus [3] amounted to 23.1.

Take `CN(Cc1cccc2c1S(=O)(=O)N=C2C1=C(O)[C@H](C(C)(C)C)N(Cc2ccc(F)cc2)C1=O)S(N)(=O)=O`: the concentration for half-maximal inhibition (IC50) at Genome polyprotein was determined as 1 nM. Further, the EC50 with Hepatitis C virus [1] is 272 nM; with Hepatitis C virus [2], 1270 nM. Further, in the series on Hepatitis C virus [3], the “Ratio IC50” value is recorded as 5.9.

Take `CN(Cc1cccc2c1S(=O)(=O)N=C2C1=C(O)[C@H](C(C)(C)C)N(Cc2ccc(F)c(Cl)c2)C1=O)S(C)(=O)=O`: the IC50 on Genome polyprotein was determined as 10 nM. Further, the 50% effective concentration (EC50) in the series with Hepatitis C virus [1] stood at 108 nM; with Hepatitis C virus [2], 3040 nM. For the same molecule, the “Ratio IC50” value with Hepatitis C virus [3] came out at 28.1.

With `CC(C)(C)[C@H]1C(O)=C(C2=NS(=O)(=O)c3c(CNS(N)(=O)=O)cccc32)C(=O)N1Cc1ccc(F)cc1`, the IC50 on Genome polyprotein amounted to 3 nM. Further, the EC50 was 105 nM with Hepatitis C virus [1] and 1300 nM with Hepatitis C virus [2]. Besides, in the series with Hepatitis C virus [3], the “Ratio IC50” value was found to be 12.4.

For the molecule `CC(C)(C)[C@H]1C(O)=C(C2=NS(=O)(=O)c3c(NS(C)(=O)=O)cccc32)C(=O)N1Cc1ccc(F)cc1`, the half-inhibitory concentration (IC50) on Genome polyprotein was determined as 5 nM. The concentration for a half-maximal effect (EC50) with Hepatitis C virus [10] was determined as 4920 nM.

For `Cc1cc(CN2C(=O)C(C3=NS(=O)(=O)c4c(CNS(N)(=O)=O)cccc43)=C(O)[C@@H]2C(C)(C)C)ccc1F`, the IC50 on Genome polyprotein was 3 nM. The EC50 in the series on Hepatitis C virus [1] was 76 nM; in the series on Hepatitis C virus [2], 1170 nM. The “Ratio IC50” value with Hepatitis C virus [3] is on record as 15.3. The microsomal CLint in series [4] was found to be 239 µL/min/mg. In series [5], this molecule gave an AUC of 102 ng·h/mL. Moreover, in [6], the half-life is 4.7 h. For the same molecule, in series [7], the clearance was 48 mL/min/kg. This molecule also gave a bioavailability in series [8] of 8.2%. Also, the Ratio EC50 with Hepatitis C virus [9] came out at 2. Further, the Ratio with Caco-2 is reported as 6.7.

In the case of `CC(C)(C)[C@H]1C(O)=C(C2=NS(=O)(=O)c3c(OCS(C)(=O)=O)cccc32)C(=O)N1Cc1ccc(F)cc1`, the IC50 at Genome polyprotein came to 9 nM. In addition, the EC50 worked out at 235 nM in the series with Hepatitis C virus [1] and 4660 nM in the series with Hepatitis C virus [2]. In addition, the “Ratio IC50” value with Hepatitis C virus [3] is on record as 19.8.

On to `Cc1cc(CN2C(=O)C(C3=NS(=O)(=O)c4c(CNS(C)(=O)=O)cccc43)=C(O)[C@@H]2C(C)(C)C)ccc1F`, for which, at Genome polyprotein, the IC50 was 4 nM. Further, the EC50 with Hepatitis C virus [1] was 82 nM; in the series on Hepatitis C virus [2] it was 2570 nM. In addition, the “Ratio IC50” value in the series on Hepatitis C virus [3] is recorded as 31.3. Further, the microsomal CLint was 431 µL/min/mg in series [4] and 23 µL/min/mg in [11]. In addition, the area under the curve (AUC) in series [5] amounted to 2750 ng·h/mL; in series [12] it was 1230 ng·h/mL. Moreover, the half-life is 4.18 h in [6] and 1.75 h in series [13]. The clearance stood at 8.4 mL/min/kg in series [7] and 10 mL/min/kg in series [14]. The bioavailability in series [8] amounted to 17%; in series [15], 11%. Also, the Ratio EC50 in the series on Hepatitis C virus [9] turned out to be 2. The Ratio in the series on Caco-2 was determined as 31.

As to `CC(C)(C)[C@H]1C(O)=C(C2=NS(=O)(=O)c3c(CNS(C)(=O)=O)cccc32)C(=O)N1Cc1ccc(F)cc1`, the EC50 came out at 100 nM in the series with Hepatitis C virus [1] and 3730 nM with Hepatitis C virus [2]. Also, the “Ratio IC50” value in the series on Hepatitis C virus [3] is reported as 37.3. Also, the Ratio EC50 in the series with Hepatitis C virus [9] is 2.

For `CC(C)(C)[C@H]1C(O)=C(C2=NS(=O)(=O)c3c(OCS(N)(=O)=O)cccc32)C(=O)N1Cc1ccc(F)cc1`, on Genome polyprotein, the IC50 was 6 nM. The figures for the concentration for a half-maximal effect (EC50) in the series on Hepatitis C virus [1] and in the series with Hepatitis C virus [2] were 228 nM and 2900 nM, respectively. The “Ratio IC50” value in the series on Hepatitis C virus [3] came out at 12.7.

Consider `CC(C)(C)[C@H]1C(O)=C(C2=NS(=O)(=O)c3cc(CNS(C)(=O)=O)ccc32)C(=O)N1Cc1ccc(F)cc1`, for which the IC50 on Genome polyprotein is 43 nM. In addition, in the series with Hepatitis C virus [10], the EC50 is 3840 nM.

`CC(C)(C)[C@H]1C(O)=C(C2=NS(=O)(=O)c3c(CCS(C)(=O)=O)cccc32)C(=O)N1Cc1ccc(F)cc1`: the IC50 on Genome polyprotein stood at 4 nM. The values for the EC50 with Hepatitis C virus [1] and in the series with Hepatitis C virus [2] were 282 nM and 4800 nM, respectively. The “Ratio IC50” value in the series on Hepatitis C virus [3] was 17.
